Experimental data from different studies.
Lines come from different studies, so protocols differ.
Effect on: cell growth or viability

With Cc1cc(=O)oc2cc(OCCCCSC#N)ccc12 the GI50 was 0.63 µM (SW1573; SRB).
CCCCCCCCCCCCCCCCCCOc1ccc(CC(=O)OCC[N+]2(C)CCCCC2)cc1 gave an inhibition of 13.3% (NCI-H23; SRB; 10 µM).
With COC(=O)[C@H]1[C@@H](O)[C@@]2(O)c3c(OC)cc(O[C@@H]4O[C@@H]([C@H](O)CO)CO[C@H]4OC)cc3O[C@@]2(c2ccc(OC)cc2)[C@@H]1c1ccccc1 the IC50 was 0.007 µM (C6661; MTS; 48 h).
NCCC(=O)Nc1ccccc1/N=c1\cc(-c2ccc3nc(N)oc3c2)oc2cc(O)ccc12 gave an inhibition of 3.71% (MOLM-13; CCK-8; 1 µM).
The viability of CC(=O)O[C@H]1C(=O)[C@@]2(C)[C@H]([C@H](OC(=O)c3ccccc3)[C@]3(O)C[C@H](OC(=O)[C@H](O)[C@@H](NC(=O)c4ccccc4)c4ccccc4)C(C)=C1C3(C)C)[C@]1(OC(C)=O)CO[C@@H]1C[C@@H]2O is reported as 21.3% (CHP-212; SRB; 0.1235 µM).
With C(=N\Nc1cc(N/N=C/c2ccc3ccccc3n2)nc(-c2ccccc2)n1)/c1ccc2ccccc2n1 the IC50 was 10.2 µM (Bel-7402; MTT; 48 h).
With CNCc1ccc(-c2cc(-c3nc(-c4ccc(S(=O)(=O)C(C)C)cc4)cnc3N)on2)cc1 the IC50 was 3.05 µM (CT26; ATP luminescence; 24 h).
CCNNC(=O)c1ccc(CN(CC(=O)NCc2ccccc2)C(=O)c2ccc(N(C)C)cc2)cc1 gave an IC50 of 4.62 µM (A2780cisR; MTT; 72 h).
With NCCC(=O)Nc1ccccc1/N=c1\cc(-c2ccc3c(c2)OCO3)oc2ccccc12 the inhibition was 2.07% (MOLM-13; CCK-8; 1 µM).
With COc1cccc2c1C(=O)c1c(O)c3c(c(O)c1C2=O)C[C@@](O)(C(=O)CO)C[C@@H]3O[C@H]1C[C@H](N)[C@H](O)[C@H](C)O1 the viability was 19.4% (CHP-212; SRB; 0.3704 µM).
CCCCCCCCCCCCCCCCCCOc1ccccc1CC(=O)OCCC[N+](C)(C)C has an inhibition of 53.6% (NCI-H23; SRB; 10 µM).
CC(C)C[C@H](NC(=O)[C@H](Cc1ccccc1)NC(=O)c1cnccn1)B(O)O gave a viability of 93.9% (CHP-212; SRB; 4.572 nM).
CCCCCCCCCCCCCCCCCCOc1cccc(CC(=O)OCC[N+]2(C)CCCC2)c1 gave an inhibition of 24.6% (NCI-H23; SRB; 10 µM).
NCCCCC(=O)Nc1ccccc1/N=c1\cc(-c2ccc3c(c2)OCO3)oc2ccccc12 has an inhibition of -0.26% (MOLM-13; CCK-8; 1 µM).
With CCCCCCCCCCCCCCCCCCOc1cccc(CC(=O)OCC[N+]2(C)CCOCC2)c1 the inhibition was 4.14% (NCI-H23; SRB; 10 µM).
CC(C)(C)[C@H](N)C(=O)Nc1ccccc1/N=c1\cc(-c2ccc3c(c2)OCO3)oc2ccccc12 has an inhibition of 4.05% (MOLM-13; CCK-8; 1 µM).
For CCCCCCCCCCCCCCCCCCOCC(COP(=O)([O-])OCC[N+](C)(C)C)OC (stereo not drawn), the inhibition was 10.9% (NCI-H23; SRB; 10 µM).
O=C(Nc1ccccc1/N=c1\cc(-c2ccc3c(c2)OCO3)oc2ccccc12)N1CCNCC1 has an inhibition of 1.47% (MOLM-13; CCK-8; 1 µM).
The IC50 of C(=N\Nc1cc(N/N=C/c2ccc3ccccc3n2)ncn1)/c1ccc2ccccc2n1 is reported as 34 µM (Bel-7402; MTT; 48 h).
The IC50 of O=C(N[C@@H](CSCc1ccccc1)C(=O)NO)c1ccccc1 is reported as 11.3 µM (NCI-H1573; MTT; 48 h).
For NCCC(=O)Nc1ccccc1/N=c1\cc(-c2ccc3nc(N)oc3c2)oc2ccc(O)cc12, the inhibition was 47.1% (MOLM-13; CCK-8; 1 µM).
